An excerpt weighted towards active compounds, which were near 2.1% of everything screened.
PAX8 inh HTS – inhibitors of PAX8 transcriptional activity in RMG-I cells; RMG-I TPO-luciferase reporter, SteadyGlo, 24 h; inhibition, % at 12.6 µM; 360,000 compounds, 1.2% hits;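 active = mean replicate inhibition at least 60% with every replicate also reaching 60%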;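 also: luciferase light reporting Pax8 driven TPO promoter activity; plate controls were median of neutral control wells for no effect and mitoxantrone controls for full effect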
EWS-Fli inh – EWS/Fli transcriptional activity inhibition; A673 NR0B1-luciferase reporter, viability-normalised; inhibition, % at 12.6 µM; 350,000 compounds, 0.67% hits;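 active = mean inhibition of at least 50% after viability correction, with every replicate also passing that limit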;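 also: firefly luciferase signal divided by Alamar Blue viability fluorescence both relative to DMSO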
Xi reactivation – activators of X-chromosome reactivation in mouse fibroblasts. XiGFP mouse fibroblasts, % GFP-positive cells imaging, 3 d; cells co-treated with 5-aza-dC sensitizer; scaled so ellipticine positive control = 100%. activation, % at 7.58 µM. 360,000 compounds, 0.055% hits;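 active = mean normalized replicate activation at least 10% and every replicate at or above 10%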;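 also: 0% = median of on-plate neutral control wells and 100% = ellipticine 6 µM median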
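System: 68-5-11 XiGFP fibroblast line | Buffer or medium: DMEM containing 5-aza-dC | Compound: Single point | Times: Compounds 3 days, fix/stain 15 min at room temperature | Benchmarks: Positive control ellipticine, 6 µM final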
INS-1E GSIS act – GLuc luminescence reporter in INS-1E cells, primary screen for activators of glucose-dependent secretion of insulin; INS-1E GLuc reporter insulin secretion, 2-3 h; activation, % at 16.6 µM; AID 743287; 370,000 compounds, 0.61% hits;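 active = lowest replicate activation of at least 40%, so every replicate reaches that level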;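 also: 0% = median of neutral control wells and 100% = median of IBMX positive control wells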
MLL AF4-AF9 inh – MLL-AF4/AF9 protein interaction inhibition; P42568; AlphaScreen, biotin-AF4 peptide binding to FLAG-AF9; inhibition, % at 10 µM; 350,000 compounds, 0.47% hits; AID 651704;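 active = every replicate reaching a set inhibition limit, whatever the replicate mean, cut at about 25% in these data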;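 also: 0% = plate neutral control median and 100% = total signal loss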
Target sequence (P42568 whole entry, looked up): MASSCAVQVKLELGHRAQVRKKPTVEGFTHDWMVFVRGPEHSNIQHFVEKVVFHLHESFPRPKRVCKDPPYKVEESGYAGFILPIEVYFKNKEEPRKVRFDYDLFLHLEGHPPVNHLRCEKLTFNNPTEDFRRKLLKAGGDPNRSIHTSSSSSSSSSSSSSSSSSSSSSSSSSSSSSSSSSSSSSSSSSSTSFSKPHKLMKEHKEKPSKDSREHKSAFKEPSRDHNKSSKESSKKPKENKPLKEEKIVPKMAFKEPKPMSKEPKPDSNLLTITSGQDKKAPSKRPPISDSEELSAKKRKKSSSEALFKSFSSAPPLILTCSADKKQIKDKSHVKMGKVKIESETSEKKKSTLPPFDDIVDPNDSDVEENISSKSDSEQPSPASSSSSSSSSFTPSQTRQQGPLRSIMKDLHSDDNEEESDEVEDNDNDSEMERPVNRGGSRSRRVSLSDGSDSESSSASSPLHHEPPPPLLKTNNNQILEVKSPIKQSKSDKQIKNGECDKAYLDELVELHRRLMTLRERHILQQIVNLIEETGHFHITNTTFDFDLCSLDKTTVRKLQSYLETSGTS
PGC1a acetyl inh – lowers PGC1a acetylation signal in U2OS cells. 350,000 compounds, 0.17% hits. AlphaScreen anti-acetyl-lysine; with virally co-expressed GCN5 acetyltransferase. inhibition, % at 15.6 µM;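 active = every replicate shows inhibition of at least 40%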;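 also: 0% = neutral control wells and 100% = positive control wells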
* hit, by the source's call; ? = inconclusive; . = not tested or not shown.

SMILES | PAX8 inh HTS | EWS-Fli inh | Xi reactivation | INS-1E GSIS act | MLL AF4-AF9 inh | PGC1a acetyl inh
NC(=O)c1[nH]cnc1N=NN(CCO)Cc1ccccc1 | 74.0* | -7.3 | 0.4 | 9.5 | -0.9 | -0.9
CN1CCC(N(C)S(=O)(=O)c2ccc(NC(=O)COc3cccc(Cl)c3)cc2)CC1 | 3.7 | 13.7 | 0.0 | 63.6* | 4.7 | .
C[C@@H]1CCCCO[C@H](CN(C)C(=O)Nc2ccc(C(F)(F)F)cc2)[C@@H](C)CN([C@H](C)CO)C(=O)c2cc(NS(=O)(=O)c3ccccc3)ccc2O1 | 7.1 | 3.0 | 0.0 | 10.4 | 1.0 | -0.4
Cc1noc(C)c1S(=O)(=O)N(C)C[C@@H]1OCCCC[C@@H](C)Oc2ccc(NC(=O)Cc3ccccc3)cc2C(=O)N([C@H](C)CO)C[C@@H]1C | -22.2 | -11.4 | 0.1 | -4.2 | -0.9 | 3.8
O=S(=O)(Nc1cc(Sc2cccc3cccnc23)c(O)c2ccccc12)c1ccc(F)cc1 | 102.1* | 12.3 | 0.0 | -51.4 | 12.7 | .
Cc1ccc(S(=O)(=O)Nc2ccc3c(c2)C(=O)N([C@H](C)CO)C[C@@H](C)[C@@H](CN(C)S(=O)(=O)c2c(C)noc2C)OCCCC[C@H](C)O3)cc1 | 6.1 | 0.3 | 0.1 | -14.8 | 0.5 | 10.8
O=S(=O)(N[C@H]1CC[C@@H](CCn2cc(-c3cccnc3)nn2)O[C@H]1CO)c1ccccc1 | -12.0 | -2.0 | -0.1 | 3.0 | -0.7 | 7.9
CO[C@H]1CN(C)C(=O)c2ccc(NC(=O)c3cnccn3)cc2OC[C@@H](C)N(C(=O)C2CC2)C[C@H]1C | 4.7 | -0.7 | -0.1 | 18.9 | -0.8 | 9.8
Cc1cccc(C)c1NC(=O)c1csc([C@@H]2O[C@H](CO)[C@H](O)[C@H](O)[C@H]2O)n1 | -2.7 | 38.4 | -0.1 | 52.5* | 1.6 | -0.9
C[C@@H]1CN([C@@H](C)CO)S(=O)(=O)c2ccc(C#Cc3ccc(F)cc3)cc2O[C@H]1CN(C)S(=O)(=O)c1ccc(F)cc1 | . | 25.5 | 0.1 | -5.4 | -6.1 | -1.2
Cc1ccc(S(=O)(=O)N(C)C[C@H]2Oc3cc(C#Cc4ccncc4)ccc3S(=O)(=O)N([C@@H](C)CO)C[C@H]2C)cc1 | 103.8* | 19.0 | . | . | 1.0 | 24.7
Cc1ccccc1NNC(=O)C(=O)NNc1ccccc1C | 13.9 | 18.0 | 0.3 | 10.0 | 0.9 | .
O=C(C[C@H]1C[C@H]2c3cc(NC(=O)NC4CCCCC4)ccc3O[C@H]2[C@@H](CO)O1)NC1CCCCC1 | -25.7 | -8.4 | 0.1 | 5.1 | -7.1 | 6.7
CC(C)Cc1nc2c(nnn2Cc2ccccc2F)c(=O)[nH]1 | 16.9 | -0.3 | . | 35.9 | 37.7* | 4.9
C=CC[C@@H](CC(=O)N(CCO)Cc1ccccc1)C(=O)N[C@@H](COC(=O)[C@@H](CC=C)CC(=O)OC(C)(C)C)Cc1c[nH]c2ccccc12 | 63.2* | 1.7 | 0.0 | -30.1 | . | 5.4
C[C@@H]1CN([C@@H](C)CO)C(=O)c2cc(N(C)C)ccc2O[C@@H](C)CCCCO[C@H]1CN(C)Cc1ccc(C(=O)Nc2ccccc2N)cc1 | . | . | 0.8 | -1.5 | . | .
COc1ccc(NC(=O)N(C)C[C@@H]2Oc3ccc(NS(=O)(=O)c4ccc(C)cc4)cc3C(=O)N([C@H](C)CO)C[C@@H]2C)cc1 | 3.1 | -4.1 | -0.1 | -6.3 | . | -11.5
C[C@@H]1CCCCO[C@H](CN(C)S(=O)(=O)c2cn(C)cn2)[C@H](C)CN([C@@H](C)CO)C(=O)c2cc(NC(=O)c3ccncc3)ccc2O1 | -23.5 | -16.0 | 0.0 | 6.7 | -2.1 | -8.5
CCOc1ccc(CCNC(=O)COC(=O)Cn2nc(C)c([N+](=O)[O-])c2C)cc1OCC | -20.0 | 0.5 | 0.0 | 55.9* | -1.6 | -2.3
COc1ccc(C(=O)/C(C#N)=N/Nc2ccc([N+](=O)[O-])cc2)cc1 | 89.7* | 10.5 | 1.4 | -9.8 | 0.6 | 5.6
CC(Oc1ccccc1Cl)C(=O)Nc1ccc(S(=O)(=O)Nc2nccs2)cc1 (centres undefined) | -20.9 | 8.7 | 0.0 | 86.9* | ? | .
O=C(Cc1ccccc1)c1ccccc1C(=O)N1CCCCC1 | 107.6* | -5.2 | 0.3 | 6.5 | 0.4 | -5.7
CC(NC(=O)CN(c1cccc(C(F)(F)F)c1)S(=O)(=O)c1ccc(Cl)c([N+](=O)[O-])c1)c1ccccc1 (centres undefined) | 61.3* | 59.8* | 0.1 | -3.1 | 2.2 | .
CO[C@@H](CN(C)C(=O)c1ccc2c(c1)OCO2)[C@@H](C)CN([C@H](C)CO)S(=O)(=O)c1ccc(F)cc1 | . | -11.0 | -0.1 | -4.7 | -0.6 | 0.1
C[C@H]1CN([C@@H](C)CO)S(=O)(=O)c2ccc(Br)cc2O[C@@H]1CN(C)C(=O)c1cnccn1 | . | -5.6 | -0.7 | 25.2 | -0.2 | 8.1
SMILES | PAX8 inh HTS | EWS-Fli inh | Xi reactivation | INS-1E GSIS act | MLL AF4-AF9 inh | PGC1a acetyl inh
COc1cc2c(cc1NC(=O)c1ccc(C)c([N+](=O)[O-])c1)oc1ccccc12 | 4.8 | . | 0.2 | 53.3* | . | -11.6
C[C@@H]1CN([C@H](C)CO)C(=O)c2cc(NS(=O)(=O)c3cccs3)ccc2O[C@@H](C)CCCCO[C@H]1CN(C)Cc1ccc(C(=O)O)cc1 | -36.4 | 21.9 | 0.0 | 38.6 | -2.1 | 9.3
COC(=O)/C(=C\Nc1ccc(Cl)cc1Cl)NC(=O)c1ccc(OC)cc1 | 16.9 | 53.3* | . | -18.7 | -0.7 | -19.1
CCC(=O)N1[C@H](CO)[C@H](c2ccccc2)C12CN(C(=O)c1ccc(F)cc1)C2 | -7.1 | 1.0 | 0.3 | -1.3 | -1.1 | -1.9
C[n+]1c2n(c3ccccc31)N=C(c1ccc(Cl)cc1)CS2 | 28.6 | . | . | . | . | .
COc1ccc(-c2cnnc(N/N=C/c3ccc(-c4ccc([N+](=O)[O-])cc4)o3)n2)cc1 | 12.3 | 53.3* | -0.2 | 2.6 | -0.5 | .
CN1C(=O)c2cc(NC(=O)C3CCC3)ccc2OC[C@H]2O[C@@H](CC(=O)NCc3ccccc3F)CC[C@@H]21 | -19.4 | 27.6 | 0.0 | 2.5 | -0.9 | 1.8
Nc1[nH]c(C(=O)c2ccccc2)c(-c2c(F)cccc2F)c1C(=O)c1ccc(Cl)c(Cl)c1 | 12.7 | 5.3 | 0.1 | 176.6* | -0.8 | .
CNC[C@H](CC1CCCCC1)NC[C@H](Cc1ccccc1)NCCC12CC3CC(CC(C3)C1)C2 | 77.3* | 26.5 | 1.9 | 649.3* | 39.9* | .
CN(C)C(=O)[C@H]1[C@H](CO)[C@H]2Cn3c(ccc(-c4cccc(F)c4)c3=O)[C@@H]1N2Cc1ccccc1 | . | 0.5 | 0.1 | -3.9 | 1.0 | .
CCNc1ccc(C(=O)N/N=C/c2c(C)nn(-c3ccccc3)c2N2CCCC2)cc1[N+](=O)[O-] | -12.5 | 6.3 | -0.2 | 46.4* | 3.5 | .
CC(=O)C1=C(S(=O)(=O)c2ccc(C)cc2)CS(=O)(=O)C1 | 16.5 | 21.7 | 0.0 | 124.4* | -7.8 | -14.3
O=C(Nc1ccc2c(c1)[C@H]1C[C@H](CC(=O)N3CCc4ccccc4C3)O[C@H](CO)[C@H]1O2)C1CCC1 | 18.5 | -4.3 | 0.2 | -13.7 | 1.7 | -9.5
C[C@@H]1CCCCO[C@H](CN(C)C(=O)Cc2ccccc2)[C@@H](C)CN([C@H](C)CO)C(=O)c2cc(NC(=O)c3ccccc3)ccc2O1 | . | 10.2 | -0.1 | -10.0 | 0.4 | 6.2
COc1ccc(NC(=O)Nc2ccc3c(c2)C(=O)N([C@H](C)CO)C[C@@H](C)[C@@H](CN(C)Cc2ccc(C(F)(F)F)cc2)OCCCC[C@H](C)O3)cc1 | 73.3* | 4.6 | -0.1 | -26.4 | -5.5 | -26.6
Cc1ccc(-c2ccc([C@@H]3[C@@H](CO)N4CCCCN(S(=O)(=O)c5cccc(C)c5)C[C@@H]34)cc2)cc1 | 0.3 | -5.3 | . | . | -5.6 | 4.3

From PubChem BioAssay
